The source of these data is ChEMBL document CHEMBL5252537, “Usnic Acid Benzylidene Analogues as Potent Mechanistic Target of Rapamycin Inhibitors for the Control of Breast Malignancies” (J Nat Prod, 2017).

By IC50 is commonly meant the point on the concentration scale where inhibition reaches its midpoint. High values mean weaker potency, low ones greater potency.

Assay [1] has as its system MCF7. The experiment in a line: Antiproliferative activity against human MCF7 cells incubated for 72 hrs by MTT assay. It is filed as functional, cell-based. As to conditions: MCF7, 72 h. The essentials:
(§1)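 Cells seeded at 5 × 10^3/well and allowed to attach overnight, then washed with PBS. Compound diluted from 10 mM DMSO stock into medium (100 ng/mL HGF added for c-Met-expressing cells), in triplicate, 72 h at 37 °C. MTT added for 4 h, formazan dissolved in DMSO, absorbance read at 570 nm. Cell numbers taken from a standard curve; IC50 calculated.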
A general note: Formazan colour is commonly taken as a measure of viable cells.

Assay [2] concerns MDA-MB-231. The experiment in a line: Antiproliferative activity against human MDA-MB-231 cells incubated for 72 hrs by MTT assay. As to conditions: MDA-MB-231, 72 h. It is filed as functional, cell-based. The essentials:
as §1

Turning to `CCOc1ccc(/C=C/C(=O)c2c(O)c(C)c(O)c3c2OC2=CC(O)=C(C(C)=O)C(=O)[C@]23C)cc1`, the IC50 stood at 0.71 µM in assay [1] and 0.84 µM in assay [2].

`CC(=O)C1=C(O)C=C2Oc3c(C(=O)/C=C/c4ccc(OCc5c(F)cccc5Cl)cc4)c(O)c(C)c(O)c3[C@]2(C)C1=O`: the IC50 in assay [1] was found to be 0.87 µM; in assay [2], 0.93 µM.

On to `CC(=O)C1=C(O)C=C2Oc3c(C(=O)/C=C/c4cccc(C(F)(F)F)c4)c(O)c(C)c(O)c3[C@]2(C)C1=O`, for which the IC50 worked out at 1.23 µM in assay [1] and 1.16 µM in assay [2].

Turning to `CC(=O)C1=C(O)C=C2Oc3c(C(=O)/C=C/c4ccc(OCc5ccccc5)cc4)c(O)c(C)c(O)c3[C@]2(C)C1=O`, the IC50 in assay [1] came out at 1.14 µM; in assay [2] it was 0.95 µM.

Take `CC(=O)C1=C(O)C=C2Oc3c(C(=O)/C=C/c4ccc(F)cc4)c(O)c(C)c(O)c3[C@]2(C)C1=O`: the IC50 in assay [1] is 2.98 µM; in assay [2] it was 3.31 µM.

`CC(=O)C1=C(O)C=C2Oc3c(C(=O)/C=C/c4c(F)cccc4F)c(O)c(C)c(O)c3[C@]2(C)C1=O`: the IC50 in assay [1] came out at 1.96 µM; in assay [2] it was 2.38 µM.

With `CC(=O)C1=C(O)C=C2Oc3c4c(c(C)c(O)c3[C@]2(C)C1=O)OC(c1ccc(F)cc1)CC4=O` (some centres not stated), the IC50 in assay [1] amounted to 6.22 µM; in assay [2], 6.89 µM.

As to `CC(=O)C1=C(O)C=C2Oc3c(C(=O)/C=C/c4ccc(-c5ccc(F)cc5)cc4)c(O)c(C)c(O)c3[C@]2(C)C1=O`, the IC50 in assay [1] worked out at 0.52 µM; in assay [2], 0.68 µM.

For the molecule `CCSc1ccc(/C=C/C(=O)c2c(O)c(C)c(O)c3c2OC2=CC(O)=C(C(C)=O)C(=O)[C@]23C)cc1`, the IC50 in assay [1] came out at 0.54 µM; in assay [2], 0.73 µM.

With `CCCCOc1ccc(/C=C/C(=O)c2c(O)c(C)c(O)c3c2OC2=CC(O)=C(C(C)=O)C(=O)[C@]23C)cc1`, the IC50 was 0.53 µM in assay [1] and 0.62 µM in assay [2].

In the case of `CC(=O)C1=C(O)C=C2Oc3c4c(c(C)c(O)c3[C@]2(C)C1=O)OC(c1ccc(C(C)(C)C)cc1)CC4=O` (some centres not stated), the values for the IC50 in assay [1] and in assay [2] were 3.43 µM and 3.65 µM, respectively.

With `CC(=O)C1=C(O)C=C2Oc3c4c(c(C)c(O)c3[C@]2(C)C1=O)OC(c1ccc(OCc2ccc(F)cc2)cc1)CC4=O` (some centres not stated), the values for the IC50 in assay [1] and in assay [2] were 4.32 µM and 5.58 µM, respectively.

With `COc1cc(F)c(/C=C/C(=O)c2c(O)c(C)c(O)c3c2OC2=CC(O)=C(C(C)=O)C(=O)[C@]23C)cc1OC`, the IC50 in assay [1] stood at 0.93 µM; in assay [2], 1.15 µM.

For `CC(=O)C1=C(O)C=C2Oc3c(C(=O)CC(O)c4cc(C(F)(F)F)cc(C(F)(F)F)c4)c(O)c(C)c(O)c3[C@]2(C)C1=O` (some centres not stated), the IC50 in assay [1] was found to be 5.24 µM; in assay [2], 1.56 µM.

For the molecule `CC(=O)C1=C(O)C=C2Oc3c4c(c(C)c(O)c3[C@]2(C)C1=O)OC(c1c(Cl)cccc1Cl)CC4=O` (some centres not stated), the IC50 in assay [1] came to 4.92 µM; in assay [2], 4.31 µM.

Regarding `CC(=O)C1=C(O)C=C2Oc3c(C(=O)/C=C/c4cc(Cl)cc(Cl)c4)c(O)c(C)c(O)c3[C@]2(C)C1=O`, the IC50 in assay [1] was determined as 2.44 µM; in assay [2], 2.95 µM.

Regarding `CC(=O)C1=C(O)C=C2Oc3c(C(=O)/C=C/c4ccc(C)cc4)c(O)c(C)c(O)c3[C@]2(C)C1=O`, the values for the IC50 in assay [1] and in assay [2] were 1.33 µM and 1.65 µM, respectively.

Turning to `CC(=O)C1=C(O)C=C2Oc3c(C(=O)/C=C/c4ccccc4F)c(O)c(C)c(O)c3[C@]2(C)C1=O`, the figures for the IC50 in assay [1] and in assay [2] were 3.74 µM and 3.54 µM, respectively.

For the molecule `CC(=O)C1=C(O)C=C2Oc3c(C(=O)/C=C/c4c(Cl)cccc4Cl)c(O)c(C)c(O)c3[C@]2(C)C1=O`, the IC50 in assay [1] came to 1.53 µM; in assay [2], 5.69 µM.

For the molecule `CC(=O)C1=C(O)C=C2Oc3c4c(c(C)c(O)c3[C@]2(C)C1=O)OC(c1cccc(Cl)c1)CC4=O` (some centres not stated), the IC50 in assay [1] was found to be 6.32 µM; in assay [2], 6.41 µM.

As for `CC(=O)C1=C(O)C=C2Oc3c4c(c(C)c(O)c3[C@]2(C)C1=O)OC(c1ccc(Cl)cc1Cl)CC4=O` (some centres not stated), the IC50 in assay [1] stood at 3.64 µM; in assay [2], 4.01 µM.

As to `COc1cccc(C2CC(=O)c3c(c(C)c(O)c4c3OC3=CC(O)=C(C(C)=O)C(=O)[C@]34C)O2)c1` (some centres not stated), the half-inhibitory concentration (IC50) in assay [1] turned out to be 3.73 µM; in assay [2], 2.94 µM.

In the case of `CC(=O)C1=C(O)C=C2Oc3c4c(c(C)c(O)c3[C@]2(C)C1=O)OC(c1ccc(OC(F)(F)F)cc1)CC4=O` (some centres not stated), the IC50 in assay [1] stood at 1.51 µM; in assay [2] it was 1.79 µM.

`CCOc1ccccc1C1CC(=O)c2c(c(C)c(O)c3c2OC2=CC(O)=C(C(C)=O)C(=O)[C@]23C)O1` (some centres not stated): the figures for the IC50 in assay [1] and in assay [2] were 5.92 µM and 6.13 µM, respectively.

Take `CC(=O)C1=C(O)C=C2Oc3c(C(=O)/C=C/c4cccc(F)c4)c(O)c(C)c(O)c3[C@]2(C)C1=O`: the IC50 amounted to 3.63 µM in assay [1] and 4.79 µM in assay [2].

For the molecule `CCOc1ccc(C2CC(=O)c3c(c(C)c(O)c4c3OC3=CC(O)=C(C(C)=O)C(=O)[C@]34C)O2)cc1` (some centres not stated), the IC50 in assay [1] was 3.36 µM; in assay [2], 3.68 µM.

With `CC(=O)C1=C(O)C=C2Oc3c(C(=O)/C=C/c4ccc(Cl)cc4)c(O)c(C)c(O)c3[C@]2(C)C1=O`, the IC50 in assay [1] turned out to be 2.1 µM; in assay [2] it was 2.63 µM.

As to `CC(=O)C1=C(O)C=C2Oc3c(C(=O)/C=C/c4ccc(-c5ccccc5)cc4)c(O)c(C)c(O)c3[C@]2(C)C1=O`, the values for the IC50 in assay [1] and in assay [2] were 0.74 µM and 0.72 µM, respectively.

In the case of `CC(=O)C1=C(O)C=C2Oc3c(C(=O)/C=C/c4ccc(C(=O)O)cc4)c(O)c(C)c(O)c3[C@]2(C)C1=O`, the values for the IC50 in assay [1] and in assay [2] were 9.38 µM and 10.6 µM, respectively.

`CC(=O)C1=C(O)C=C2Oc3c(C(=O)/C=C/c4ccc(C(F)(F)F)cc4)c(O)c(C)c(O)c3[C@]2(C)C1=O`: the IC50 in assay [1] turned out to be 0.73 µM; in assay [2], 0.71 µM.

As to `CC(=O)C1=C(O)C=C2Oc3c(C(=O)/C=C/c4cc(F)cc(F)c4)c(O)c(C)c(O)c3[C@]2(C)C1=O`, the figures for the IC50 in assay [1] and in assay [2] were 1.82 µM and 2.09 µM, respectively.

Take `CC(=O)C1=C(O)C=C2Oc3c(C(=O)/C=C/c4ccc(Cl)cc4Cl)c(O)c(C)c(O)c3[C@]2(C)C1=O`: the IC50 is 0.93 µM in assay [1] and 1.36 µM in assay [2].

With `CC(=O)C1=C(O)C=C2Oc3c(C(=O)/C=C/c4cc(C(F)(F)F)cc(C(F)(F)F)c4)c(O)c(C)c(O)c3[C@]2(C)C1=O`, the IC50 stood at 0.91 µM in assay [1] and 0.72 µM in assay [2].

Take `CCCCOc1ccc(C2CC(=O)c3c(c(C)c(O)c4c3OC3=CC(O)=C(C(C)=O)C(=O)[C@]34C)O2)cc1` (some centres not stated): the values for the IC50 in assay [1] and in assay [2] were 2.91 µM and 2.23 µM, respectively.

On to `CC(=O)C1=C(O)C=C2Oc3c4c(c(C)c(O)c3[C@]2(C)C1=O)OC(c1ccc(C(F)(F)F)cc1)CC4=O` (some centres not stated), for which the IC50 came to 4.77 µM in assay [1] and 3.93 µM in assay [2].

Regarding `CC(=O)C1=C(O)C=C2Oc3c(C(=O)/C=C/c4ccccc4)c(O)c(C)c(O)c3[C@]2(C)C1=O`, the IC50 came to 4.5 µM in assay [1] and 5.1 µM in assay [2].

For `CC(=O)C1=C(O)C=C2Oc3c(C(=O)/C=C/c4ccc(C(C)(C)C)cc4)c(O)c(C)c(O)c3[C@]2(C)C1=O`, the IC50 in assay [1] was 0.84 µM; in assay [2] it was 1.03 µM.

For the molecule `CC(=O)C1=C(O)C=C2Oc3c4c(c(C)c(O)c3[C@]2(C)C1=O)OC(c1ccccc1)CC4=O` (some centres not stated), the IC50 in assay [1] worked out at 7.26 µM; in assay [2], 8.04 µM.

For `CCOc1ccccc1/C=C/C(=O)c1c(O)c(C)c(O)c2c1OC1=CC(O)=C(C(C)=O)C(=O)[C@]12C`, the IC50 in assay [1] came to 2.18 µM; in assay [2], 2.03 µM.

On to `CC(=O)C1=C(O)C=C2Oc3c(C(=O)/C=C/c4ccc(OCc5ccc(F)cc5)cc4)c(O)c(C)c(O)c3[C@]2(C)C1=O`, for which the figures for the IC50 in assay [1] and in assay [2] were 0.75 µM and 0.91 µM, respectively.

Consider `CSc1ccc(/C=C/C(=O)c2c(O)c(C)c(O)c3c2OC2=CC(O)=C(C(C)=O)C(=O)[C@]23C)cc1`, for which the IC50 in assay [1] worked out at 0.72 µM; in assay [2] it was 0.89 µM.

Consider `CC(=O)C1=C(O)C=C2Oc3c4c(c(C)c(O)c3[C@]2(C)C1=O)OC(c1ccc(C(=O)O)cc1)CC4=O` (some centres not stated), for which the results for the IC50 in assay [1] and in assay [2] were 12.8 µM and 14.4 µM, respectively.

Regarding `CC(=O)C1=C(O)C=C2Oc3c(C(=O)/C=C/c4ccc(Br)cc4)c(O)c(C)c(O)c3[C@]2(C)C1=O`, the IC50 in assay [1] was found to be 1.13 µM; in assay [2], 1.53 µM.

For `CC(=O)C1=C(O)C=C2Oc3c(C(=O)/C=C/c4cccc(Cl)c4)c(O)c(C)c(O)c3[C@]2(C)C1=O`, the IC50 was 2.7 µM in assay [1] and 3.92 µM in assay [2].

For the molecule `COc1cc(/C=C/C(=O)c2c(O)c(C)c(O)c3c2OC2=CC(O)=C(C(C)=O)C(=O)[C@]23C)cc(OC)c1OC`, the IC50 in assay [1] stood at 1.22 µM; in assay [2], 1.63 µM.

With `CC(=O)C1=C(O)C=C2Oc3c4c(c(C)c(O)c3[C@]2(C)C1=O)OC(c1ccc(OCc2c(F)cccc2Cl)cc1)CC4=O` (some centres not stated), the half-maximal inhibitory concentration (IC50) in assay [1] was found to be 3.09 µM; in assay [2], 4.42 µM.

As to `CC(=O)C1=C(O)C=C2Oc3c(C(=O)/C=C/c4ccc(OCCC(C)C)cc4)c(O)c(C)c(O)c3[C@]2(C)C1=O`, the IC50 is 0.39 µM in assay [1] and 0.58 µM in assay [2].

Take `CC(=O)C1=C(O)C=C2Oc3c(C(=O)CC(O)c4cc(Cl)cc(Cl)c4)c(O)c(C)c(O)c3[C@]2(C)C1=O` (some centres not stated): the IC50 in assay [1] amounted to 5.81 µM; in assay [2] it was 4.44 µM.

For `COc1ccc(/C=C/C(=O)c2c(O)c(C)c(O)c3c2OC2=CC(O)=C(C(C)=O)C(=O)[C@]23C)cc1`, the IC50 in assay [1] is 0.97 µM; in assay [2], 0.96 µM.

For the molecule `CC(=O)C1=C(O)C=C2Oc3c4c(c(C)c(O)c3[C@]2(C)C1=O)OC(c1ccc(C)cc1)CC4=O` (some centres not stated), the IC50 was found to be 4.21 µM in assay [1] and 5.99 µM in assay [2].

Consider `CC(=O)C1=C(O)C=C2Oc3c4c(c(C)c(O)c3[C@]2(C)C1=O)OC(c1ccc(OCc2ccccc2)cc1)CC4=O` (some centres not stated), for which the IC50 in assay [1] came to 6.53 µM; in assay [2], 5.71 µM.
